# This is one part of a sample in which hits are shown more often than they occur.
# HCT116 bCat-KO – beta-catenin-lacking colon tumor cell growth suppression. AID 818. hit rate 1.5% among 140,000. viability, % at 10 µM. HCT116 beta-catenin knockout viability, CellTiter-Glo, 60 h; hits give low values;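 active means viability at or under a set limit, the compound median less 4 SD, cut at about 6% in these data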;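 further: 0% = Hyamine 1622 control at 20 µM and 100% = untreated cell control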
# HUVEC inhibit – blocks proliferation of human endothelial cells; HUVEC proliferation, CellTiter-Glo luminescence, 72 h; hits give low values; viability, % at 10 µM (by protocol); hit rate 1.1% among 86,000;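 active means viability at or below 30%; inactive means viability above 30%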;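 further: 100% = median luminescence of DMSO-only cell control wells on each plate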
# Fibroblast inh – blocks proliferation of human lung fibroblasts; LL 47 human lung fibroblast viability, ATP luminescence; hits give low values; viability, % at 10 µM; hit rate 1.1% among 85,000; AID 719;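 active means viability at or below 50% in the single dose screen; inactive means viability above 50%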;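 further: compound exposure lasted 72 h before the ATP readout; 100% = median luminescence of untreated cell-only wells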
#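 Test system: LL 47 human lung fibroblasts / Quantity: 1,150 cells in each well / Medium: IMEM growth medium with 15% fetal bovine serum / Incubation: 72 h compound exposure at 37 °C after overnight plating / Detection: CellTiter-Glo luminescence measuring cellular ATP / Read-out: % viability versus median cells-only luminescence / Benchmarks: cell-only wells, no compound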
# PTEN del growth – suppresses growth of cells with PTEN deletion. HCT116 PTEN-null viability, CellTiter-Glo, 60 h; hits give low values. hit rate 1.2% among 140,000. viability, % at 10 µM;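 active means viability at or below a set limit, 4 SD under the median of all tested compounds, cut at about 3.7% in these data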;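 further: PTEN knockout HCT116 line with beta catenin targeted HCT116 as companion control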
# H69AR inhibit – growth inhibitors of human H69AR lung tumor cells. H69AR lung tumor viability, ATP luminescence, 72 h; hits give low values. viability, % at 10 µM. hit rate 6% among 85,000. AID 598;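 active means viability at or below 40%; inactive means viability above 40%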;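 further: multidrug resistant small cell line overexpressing MRP-1 efflux transporter; 100% = mean luminescence of untreated control wells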
# Phagocytosis inh – inhibitors of macrophage phagocytosis | J774A.1 macrophage IgG-bead phagocytosis, imaging | hit rate 0.07% among 110,000 | inhibition, % at 5 µM | AID 1029;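 active means inhibition above the mean of the plate negative controls plus 5 SD, cut at about 13% in these data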;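 further: phagocytic index as fraction of beads internalized from green versus red external bead signal; plate controls were DMSO negative control for no effect and cytochalasin-D positive control for full effect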
# An asterisk follows results filed as active; x = not tested or not shown.
SMILES,HCT116 bCat-KO,HUVEC inhibit,Fibroblast inh,PTEN del growth,H69AR inhibit,Phagocytosis inh
Cc1ccc(C)c(C(C)NC(=O)C2C3CCC(O3)C2C(=O)O)c1 (centres undefined),89,29*,105,93,23*,0
COc1ccc(OC)c(Nc2nc(-c3sc(C)nc3C)cs2)c1,94,58,94,76,26*,-1
O=C(Nc1cc([N+](=O)[O-])ccc1Cl)C(Sc1ccccc1)c1ccccc1 (centres undefined),82,x,x,71,x,-12
CC(=O)Nc1ccc(S(=O)(=O)N2CCC(c3nc4ccc(C)cc4[nH]3)CC2)cc1,25,80,98,43,66,-1
COc1ccc(C(=O)c2ccccc2)c2c(O)ccc(C(=O)c3ccccc3)c12,18,34,92,17,91,0
O=C1OC(Nc2ccc3c(c2)OCO3)c2ccccc21 (centres undefined),16,56,49*,14,16*,-1
O=C(NCc1cccnc1)c1csc2c1CCCC2,86,x,x,102,x,-4
COc1ccc2nc(NCc3ccccc3)[nH]c2c1,21,54,67,31,20*,1
Cc1[nH]nc2c1C(c1ccsc1C)C(C#N)=C(N)O2 (centres undefined),91,x,x,1.2*,x,0
Cc1cnc(C(=O)Nc2ccc(F)cc2)cn1,98,95,103,94,97,x
O=C(NCc1cccnc1)c1ccc(COc2ccccc2Br)o1,78,63,92,63,72,-1
CCc1cccc(CC)c1NC(=O)COC(=O)c1ccc(F)c(S(=O)(=O)N(CC)CC)c1,91,x,x,93,x,-19
CCOc1ccc(C(=O)c2ccc(OCC)c(N)c2)cc1N,14,55,90,22,13*,0
Cc1ccc2c(c1)nnn2C1CCN(S(=O)(=O)c2ccc(C(=O)N3C(C)CCCC3C)cc2)CC1 (centres undefined),49,83,99,54,21*,0
COc1ccc(-c2nc(N)n(C(=O)c3ccccc3Cl)n2)cc1,100,x,x,100,x,0
NC(=O)CC[C@@H]1NC(=O)[C@@H]2CCCN2C(=O)c2cc([N+](=O)[O-])cc(I)c2NCCCC[C@@H](C(=O)NC(CC(=O)O)C(N)=O)NC1=O (some centres undefined),97,x,x,102,x,x
COc1ccc(CC(=O)Nc2cccc(-c3nnc(-c4cccc(C)c4)o3)c2)cc1OC,111,3.2*,35*,105,41,0
COc1ccc(C2N(C(=O)CN3CCOCC3)CCN2S(=O)(=O)c2ccccc2)cc1 (centres undefined),81,87,x,93,22*,-1
CCOC(=O)/C(C#N)=C(C)/C=C1\Sc2ccccc2N1CC,55,x,x,36,x,-5
Cn1c(-c2ccc(F)cc2)cnc1NCc1cccc(F)c1,80,80,75,80,36*,1
Cn1c(N2CCCC2)nc2c1c(=O)n(Cc1ccc(F)cc1)c(=O)n2C,92,102,x,86,71,-1
O=C1C=C(Nc2ccc(O)cc2)CC(c2ccco2)C1 (centres undefined),38,64,80,32,26*,x
COc1cc2cc(CN(CCc3ccccc3C)C(=S)NCCCN(C)C)c(=O)[nH]c2cc1OC,2.2*,x,x,1.8*,x,0
CCOC(=O)/C(C#N)=C\C1=C(N2CCCC2)CC(C)(CC)OC1 (centres undefined),93,88,113,97,36*,x
Cc1ccc(-n2nc3ccc(NC(=O)c4ccc5c(c4)OCO5)cc3n2)cc1,93,93,110,97,45,3
SMILES,HCT116 bCat-KO,HUVEC inhibit,Fibroblast inh,PTEN del growth,H69AR inhibit,Phagocytosis inh
Cc1nc(C(=O)N(C)C)nn1-c1cc(Cl)cc(Cl)c1,92,x,x,104,x,3
CCCCCC(=O)N(O)C1CC(=O)N(c2ccccc2)C1=O (centres undefined),74,97,101,76,35*,0
CCCCNC(=O)c1ccc2c(c1)ncn2C1CCCC1,93,92,108,91,33*,0
Cc1ccc(S(=O)(=O)C(C#N)c2nc3ccccc3nc2N2CC(C)OC(C)C2)cc1C (centres undefined),76,68,98,78,34*,0
COC(=O)c1c(NC(=O)CN2CCN(c3cccc(Cl)c3)CC2)sc(C)c1C,86,x,x,90,x,-1
CC(c1ccccc1)C(CC(=O)O)C(=O)NC1CCCCC1 (centres undefined),109,97,102,80,105,0
CCc1ccc(OCC(=O)Nc2cc(S(=O)(=O)CC)ccc2O)cc1,97,x,x,95,x,0
O=C(C/C=N/OCc1c(Cl)cccc1Cl)c1ccc(Cl)cc1,86,x,x,97,x,0
COc1ccccc1OCC(=O)OC/C(O)=C(\C#N)c1nc2ccccc2[nH]1,5.5*,x,x,2.2*,x,5
CCOC(=O)C1CCN(Cc2ccc(O)c3ncccc23)CC1,3.0*,80,79,1.9*,1.1*,-2
CC/C(O)=C1\C(=O)CC(c2ccccc2)CC1=NC(C)C (centres undefined),89,x,x,79,x,x

# Source: PubChem BioAssay (several laboratories)
